The MIC is the lowest concentration that inhibits growth of the organism.

These results are taken from ChEMBL document CHEMBL1139634, “Synthesis of substituted indole derivatives as a new class of antimalarial agents” (2005).

Molecules are shown by their SMILES. Values after ≈ are worked out from the molar mass of the structure shown.

This experiment concerns Plasmodium falciparum. In words: In vitro minimum inhibitory concentration against Plasmodium falciparum NF54 over 40 hours. Format: functional. The gist of the method: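 Micro assay in 96-well format: compounds at 0.25–50 µg/mL, duplicate wells, incubated with parasitized cells at 37 °C in candle jar, 36–40 h. Giemsa-stained smears scored microscopically for ring-to-schizont maturation. MIC is the concentration fully blocking schizont maturation. Pyrimethamine reference.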
The compound `Cc1ccc(-c2cc(-c3c[nH]c4ccccc34)nc(N3CCCCC3)n2)cc1` had an MIC of 10 µg/mL (≈ 27.1 µM).

Turning to `COc1ccc(-c2cc(-c3c[nH]c4ccccc34)nc(N3CCCC3)n2)cc1OC`, it took 10 µg/mL (≈ 25 µM) to inhibit growth (MIC). Regarding `Clc1ccc(-c2cc(-c3c[nH]c4ccccc34)nc(N3CCCC3)n2)cc1`, the MIC is 10 µg/mL (≈ 26.7 µM). Compound `COc1ccc(-c2cc(-c3c[nH]c4ccccc34)nc(N3CCCCC3)n2)cc1OC` came in with an MIC of 10 µg/mL (≈ 24.1 µM). Next, `c1ccc(-c2cc(-c3c[nH]c4ccccc34)nc(N3CCCC3)n2)cc1`: 10 µg/mL (≈ 29.4 µM). Next, `Clc1ccc(-c2cc(-c3c[nH]c4ccccc34)nc(N3CCCCC3)n2)cc1`: 10 µg/mL (≈ 25.7 µM); `Cc1ccc(-c2cc(-c3c[nH]c4ccccc34)nc(N3CCOCC3)n2)cc1`: 50 µg/mL (≈ 135 µM); `c1ccc(-c2cc(-c3c[nH]c4ccccc34)nc(N3CCCCC3)n2)cc1`: 10 µg/mL (≈ 28.2 µM). For the compound `Clc1ccc(-c2cc(-c3c[nH]c4ccccc34)nc(N3CCOCC3)n2)cc1`, inhibition of growth (MIC) required 50 µg/mL (≈ 128 µM).

In the case of `COc1ccc(-c2cc(-c3c[nH]c4ccccc34)nc(N3CCOCC3)n2)cc1`, 50 µg/mL (≈ 129 µM) was the least that counted as inhibitory (MIC). Consider `COc1ccc(-c2cc(-c3c[nH]c4ccccc34)nc(N3CCN(C)CC3)n2)cc1`, for which the MIC is 1 µg/mL (≈ 2.5 µM).

As to `COc1ccc(-c2cc(-c3c[nH]c4ccccc34)nc(N3CCN(C)CC3)n2)cc1OC`, the MIC worked out at 1 µg/mL (≈ 2.33 µM). Next, `COc1ccc(-c2cc(-c3c[nH]c4ccccc34)nc(N3CCCCC3)n2)cc1`: 10 µg/mL (≈ 26 µM). Next, `COc1ccc(-c2cc(-c3c[nH]c4ccccc34)nc(N3CCOCC3)n2)cc1OC`: 50 µg/mL (≈ 120 µM); `Cc1ccc(-c2cc(-c3c[nH]c4ccccc34)nc(N3CCN(C)CC3)n2)cc1`: 1 µg/mL (≈ 2.61 µM); `CN1CCN(c2nc(-c3ccccc3)cc(-c3c[nH]c4ccccc34)n2)CC1`: 1 µg/mL (≈ 2.71 µM). Next, `CN1CCN(c2nc(-c3ccc(Cl)cc3)cc(-c3c[nH]c4ccccc34)n2)CC1`: 1 µg/mL (≈ 2.48 µM). Compound `COc1ccc(OC)c(-c2cc(-c3c[nH]c4ccccc34)nc(N3CCCC3)n2)c1` had an MIC of 10 µg/mL (≈ 25 µM).

As to `COc1ccc(OC)c(-c2cc(-c3c[nH]c4ccccc34)nc(N3CCOCC3)n2)c1`, 50 µg/mL (≈ 120 µM) was the least that counted as inhibitory (MIC). In turn, `c1ccc(-c2cc(-c3c[nH]c4ccccc34)nc(N3CCOCC3)n2)cc1` yielded an MIC of 50 µg/mL (≈ 140 µM). The value for `COc1ccc(OC)c(-c2cc(-c3c[nH]c4ccccc34)nc(N3CCN(C)CC3)n2)c1` was 1 µg/mL (≈ 2.33 µM); that for `COc1ccc(-c2cc(-c3c[nH]c4ccccc34)nc(N3CCCC3)n2)cc1` was 10 µg/mL (≈ 27 µM). `Cc1ccc(-c2cc(-c3c[nH]c4ccccc34)nc(N3CCCC3)n2)cc1` showed a minimal inhibitory concentration (MIC) of 10 µg/mL (≈ 28.2 µM). The value for `CCc1nc(N)nc(N)c1-c1ccc(Cl)cc1` [PYRIMETHAMINE] was 10 µg/mL (≈ 40.2 µM); that for `COc1ccc(OC)c(-c2cc(-c3c[nH]c4ccccc34)nc(N3CCCCC3)n2)c1` was 10 µg/mL (≈ 24.1 µM).
